From ChEMBL document CHEMBL4706598 (Eur J Med Chem, 2020)
Calls of active or inactive are those of the source. The rule behind the calls is not given here.

How the values were obtained:
Dipeptidyl peptidase 8 = Dipeptidyl peptidase 8 (Homo sapiens, UniProt Q6V1X1); assay: Inhibition of DPP8 (unknown origin)
Dipeptidyl peptidase 9 = Dipeptidyl peptidase 9 (Homo sapiens, UniProt Q86TI2); assay: Inhibition of DPP9 (unknown origin)
HepG2 = assay: Cytotoxicity against human HepG2 cells assessed as reduction in cell viability at 1 to 100 uM measured after 48 hrs by MTT assay; format: cell-based; settings: hepg2, 48 h, dose 1-100 µM
Procedure, shortened: (§1)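 HepG2 cells were exposed to compound at a range of concentrations for 48 h. Viability was measured by MTT assay. Mean ± SD, n = 3.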

Dipeptidyl peptidase 4 = Dipeptidyl peptidase 4 (Homo sapiens, UniProt P27487); assay: Inhibition of DPP4 in human Caco-2 cells using AP-AFC as substrate preincubated with enzyme for 10 mins followed by substrate addition and measured after 10 mins by fluorescence based analysis; format: cell-based
[1] = Cytotoxicity against human HepG2 cells assessed as cell viability at 100 uM measured after 48 hrs by MTT assay; format: cell-based; settings: read-out: Activity; procedure, shortened: as §1
Mus musculus [2] = assay: Anti-Hyperglycemic activity in high fat diet-fed/streptozotocin-induced type 2 diabetic mellitus C57BL/6 mouse model assessed as blood glucose level at 1 mg/kg, ip administered 30 mins prior to glucose challenge and measured after 0.5 hrs by IPGTT (reference value: 12.7 +/- 0.7 mM); format: functional; settings: time 60 min
Procedure, shortened: (§2)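 Male C57BL/6 mice made type 2 diabetic by high-fat diet plus streptozotocin. Each received a single intraperitoneal dose (1, 5 or 10 mg/kg) 30 min before an intraperitoneal glucose challenge. Blood glucose was read at 0, 0.5, 1, 1.5 and 2 h. Results are mean ± SD, n = 4.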

Mus musculus [3] = assay: Anti-Hyperglycemic activity in high fat diet-fed/streptozotocin-induced type 2 diabetic mellitus C57BL/6 mouse model assessed as blood glucose level at 1 mg/kg, ip administered 30 mins prior to glucose challenge and measured after 1 hr by IPGTT (reference value: 12.7 +/- 0.7 mM); format: functional; settings: time 90 min, 1.5 h; procedure, shortened: as §2
Mus musculus [4] = assay: Anti-Hyperglycemic activity in high fat diet-fed/streptozotocin-induced type 2 diabetic mellitus C57BL/6 mouse model assessed as blood glucose level at 1 mg/kg, ip administered 30 mins prior to glucose challenge and measured after 1.5 hrs by IPGTT (reference value: 12.7 +/- 0.7 mM); format: functional; settings: time 120 min, 2 h; procedure, shortened: as §2
Mus musculus [5] = assay: Anti-Hyperglycemic activity in high fat diet-fed/streptozotocin-induced type 2 diabetic mellitus C57BL/6 mouse model assessed as blood glucose level at 1 mg/kg, ip administered 30 mins prior to glucose challenge and measured after 2 hrs by IPGTT (reference value: 12.7 +/- 0.7 mM); format: functional; settings: time 150 min, 2.5 h; procedure, shortened: as §2
Mus musculus [6] = assay: Anti-Hyperglycemic activity in high fat diet-fed/streptozotocin-induced type 2 diabetic mellitus C57BL/6 mouse model assessed as blood glucose level at 5 mg/kg, ip administered 30 mins prior to glucose challenge and measured after 0.5 hrs by IPGTT (reference value: 13.4 +/- 1.1 mM); format: functional; settings: time 60 min, 1 h; procedure, shortened: as §2
Mus musculus [7] = assay: Anti-Hyperglycemic activity in high fat diet-fed/streptozotocin-induced type 2 diabetic mellitus C57BL/6 mouse model assessed as blood glucose level at 5 mg/kg, ip administered 30 mins prior to glucose challenge and measured after 1 hr by IPGTT (reference value: 13.4 +/- 1.1 mM); format: functional; settings: time 90 min, 1.5 h; procedure, shortened: as §2
Mus musculus [8] = assay: Anti-Hyperglycemic activity in high fat diet-fed/streptozotocin-induced type 2 diabetic mellitus C57BL/6 mouse model assessed as blood glucose level at 5 mg/kg, ip administered 30 mins prior to glucose challenge and measured after 1.5 hrs by IPGTT (reference value: 13.4 +/- 1.1 mM); format: functional; settings: time 120 min, 2 h; procedure, shortened: as §2
Mus musculus [9] = assay: Anti-Hyperglycemic activity in high fat diet-fed/streptozotocin-induced type 2 diabetic mellitus C57BL/6 mouse model assessed as blood glucose level at 5 mg/kg, ip administered 30 mins prior to glucose challenge and measured after 2 hrs by IPGTT (reference value: 13.4 +/- 1.1 mM); format: functional; settings: time 150 min, 2.5 h; procedure, shortened: as §2
Mus musculus [10] = assay: Anti-Hyperglycemic activity in high fat diet-fed/streptozotocin-induced type 2 diabetic mellitus C57BL/6 mouse model assessed as blood glucose level at 10 mg/kg, ip administered 30 mins prior to glucose challenge and measured after 0.5 hrs by IPGTT (reference value: 12.3 to 15.3 mM); format: functional; settings: time 60 min, 1 h; procedure, shortened: as §2
Mus musculus [11] = assay: Anti-Hyperglycemic activity in high fat diet-fed/streptozotocin-induced type 2 diabetic mellitus C57BL/6 mouse model assessed as blood glucose level at 10 mg/kg, ip administered 30 mins prior to glucose challenge and measured after 1 hrs by IPGTT (reference value: 12.3 to 15.3 mM); format: functional; settings: time 90 min, 1.5 h; procedure, shortened: as §2
Mus musculus [12] = assay: Anti-Hyperglycemic activity in high fat diet-fed/streptozotocin-induced type 2 diabetic mellitus C57BL/6 mouse model assessed as blood glucose level at 10 mg/kg, ip administered 30 mins prior to glucose challenge and measured after 1.5 hrs by IPGTT (reference value: 12.3 to 15.3 mM); format: functional; settings: time 120 min, 2 h; procedure, shortened: as §2
Mus musculus [13] = assay: Anti-Hyperglycemic activity in high fat diet-fed/streptozotocin-induced type 2 diabetic mellitus C57BL/6 mouse model assessed as blood glucose level at 10 mg/kg, ip administered 30 mins prior to glucose challenge and measured after 2 hrs by IPGTT (reference value: 12.3 to 15.3 mM); format: functional; settings: time 150 min, 2.5 h; procedure, shortened: as §2
Mus musculus [14] = assay: Anti-Hyperglycemic activity in high fat diet-fed/streptozotocin-induced type 2 diabetic mellitus C57BL/6 mouse model assessed as blood glucose level at 10 mg/kg, po administered 30 mins prior to glucose challenge and measured after 30 mins by OGTT (reference value: 15.8 +/-4.5 mM); format: functional; settings: time 60 min, 1 h
Mus musculus [15] = assay: Anti-Hyperglycemic activity in high fat diet-fed/streptozotocin-induced type 2 diabetic mellitus C57BL/6 mouse model assessed as blood glucose level at 10 mg/kg, po administered 30 mins prior to glucose challenge and measured after 60 mins by OGTT (reference value: 15.8 +/-4.5 mM); format: functional; settings: time 90 min, 1.5 h
Mus musculus [16] = assay: Anti-Hyperglycemic activity in high fat diet-fed/streptozotocin-induced type 2 diabetic mellitus C57BL/6 mouse model assessed as blood glucose level at 10 mg/kg, po administered 30 mins prior to glucose challenge and measured after 90 mins by OGTT (reference value: 15.8 +/-4.5 mM); format: functional; settings: time 120 min, 2 h
Mus musculus [17] = assay: Anti-Hyperglycemic activity in high fat diet-fed/streptozotocin-induced type 2 diabetic mellitus C57BL/6 mouse model assessed as blood glucose level at 10 mg/kg, po administered 30 mins prior to glucose challenge and measured after 120 mins by OGTT (reference value: 15.8 +/-4.5 mM); format: functional; settings: time 150 min, 2.5 h
Mus musculus [18] = assay: Anti-Hyperglycemic activity in high fat diet-fed/streptozotocin-induced type 2 diabetic mellitus C57BL/6 mouse model assessed as reduction in AUC(0 to 120 mins) of blood glucose level at 1 mg/kg, ip administered 30 mins prior to glucose challenge and measured after 120 mins by IGTT; format: functional; settings: C57BL/6, ip, 2.5 h, time 150 min
Procedure, shortened: (§3)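 Glucose tolerance tests (intraperitoneal or oral) in HFD/STZ type 2 diabetic male C57BL/6 mice. Glucose AUC was calculated over 0–120 min. Percent reduction came from AUC normalised to saline-challenged controls. Mean ± SD, n = 4. Statistics: one-way ANOVA with LSD post-test.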

Mus musculus [19] = assay: Anti-Hyperglycemic activity in high fat diet-fed/streptozotocin-induced type 2 diabetic mellitus C57BL/6 mouse model assessed as reduction in AUC(0 to 120 mins) of blood glucose level at 5 mg/kg, ip administered 30 mins prior to glucose challenge and measured after 120 mins by IGTT; format: functional; settings: C57BL/6, ip, 2.5 h, time 150 min; procedure, shortened: as §3
Mus musculus [20] = assay: Anti-Hyperglycemic activity in high fat diet-fed/streptozotocin-induced type 2 diabetic mellitus C57BL/6 mouse model assessed as reduction in AUC(0 to 120 mins) of blood glucose level at 10 mg/kg, ip administered 30 mins prior to glucose challenge and measured after 120 mins by IGTT; format: functional; settings: C57BL/6, ip, 2.5 h, time 150 min; procedure, shortened: as §3
Mus musculus [21] = assay: Anti-Hyperglycemic activity in high fat diet-fed/streptozotocin-induced type 2 diabetic mellitus C57BL/6 mouse model assessed as reduction in AUC(0 to 120 mins) of blood glucose level at 10 mg/kg, po administered 30 mins prior to glucose challenge and measured after 120 mins by OGTT; format: functional; settings: C57BL/6, po, 2.5 h, time 150 min; procedure, shortened: as §3
Mus musculus [22] = assay: Anti-Hyperglycemic activity in high fat diet-fed/streptozotocin-induced type 2 diabetic mellitus C57BL/6 mouse model assessed as reduction in blood glucose level at 10 mg/kg/day for 14 days and measured on day 14; format: functional; settings: C57BL/6, 336 h, time 14 day
Procedure, shortened: (§4)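 HFD/STZ-induced type 2 diabetic male C57BL/6 mice were dosed at 10 mg/kg/day for 14 days. Plasma glucose was tracked over the treatment period and compared with diabetic controls. Mean ± SD of 4 mice. Statistics: one-way ANOVA with LSD post-test.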

Mus musculus [23] = assay: Anti-Hyperglycemic activity in high fat diet-fed/streptozotocin-induced type 2 diabetic mellitus C57BL/6 mouse model assessed as reduction in blood glucose level at 10 mg/kg/day for 14 days and measured on day 5; format: functional, organism-based; settings: time 5.0 day; procedure, shortened: as §4

Chain of Dipeptidyl peptidase 9 (Q86TI2 whole entry): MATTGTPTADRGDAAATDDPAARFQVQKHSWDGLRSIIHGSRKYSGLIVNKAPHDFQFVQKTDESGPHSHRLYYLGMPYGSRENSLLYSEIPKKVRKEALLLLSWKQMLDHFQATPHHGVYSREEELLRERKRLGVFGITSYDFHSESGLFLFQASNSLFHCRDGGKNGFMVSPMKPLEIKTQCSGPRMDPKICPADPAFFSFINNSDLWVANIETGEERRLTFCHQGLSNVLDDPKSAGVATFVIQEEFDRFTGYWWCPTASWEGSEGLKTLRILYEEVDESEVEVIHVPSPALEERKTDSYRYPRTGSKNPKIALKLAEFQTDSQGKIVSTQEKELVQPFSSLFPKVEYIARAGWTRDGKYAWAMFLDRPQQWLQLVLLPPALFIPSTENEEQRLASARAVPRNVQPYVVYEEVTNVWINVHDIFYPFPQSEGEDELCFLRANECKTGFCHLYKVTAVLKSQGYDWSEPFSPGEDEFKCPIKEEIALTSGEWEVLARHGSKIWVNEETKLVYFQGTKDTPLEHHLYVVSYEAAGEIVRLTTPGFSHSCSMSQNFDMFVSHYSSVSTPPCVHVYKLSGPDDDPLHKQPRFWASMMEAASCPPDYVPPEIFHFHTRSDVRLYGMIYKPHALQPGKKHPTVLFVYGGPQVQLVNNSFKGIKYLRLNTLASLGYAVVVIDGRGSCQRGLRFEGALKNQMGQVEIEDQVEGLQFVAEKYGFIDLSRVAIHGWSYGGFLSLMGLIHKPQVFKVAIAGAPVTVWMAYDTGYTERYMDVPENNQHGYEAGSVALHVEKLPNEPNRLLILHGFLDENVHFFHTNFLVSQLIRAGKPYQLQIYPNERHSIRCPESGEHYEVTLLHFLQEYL
Chain of Dipeptidyl peptidase 8 (Q6V1X1 whole entry): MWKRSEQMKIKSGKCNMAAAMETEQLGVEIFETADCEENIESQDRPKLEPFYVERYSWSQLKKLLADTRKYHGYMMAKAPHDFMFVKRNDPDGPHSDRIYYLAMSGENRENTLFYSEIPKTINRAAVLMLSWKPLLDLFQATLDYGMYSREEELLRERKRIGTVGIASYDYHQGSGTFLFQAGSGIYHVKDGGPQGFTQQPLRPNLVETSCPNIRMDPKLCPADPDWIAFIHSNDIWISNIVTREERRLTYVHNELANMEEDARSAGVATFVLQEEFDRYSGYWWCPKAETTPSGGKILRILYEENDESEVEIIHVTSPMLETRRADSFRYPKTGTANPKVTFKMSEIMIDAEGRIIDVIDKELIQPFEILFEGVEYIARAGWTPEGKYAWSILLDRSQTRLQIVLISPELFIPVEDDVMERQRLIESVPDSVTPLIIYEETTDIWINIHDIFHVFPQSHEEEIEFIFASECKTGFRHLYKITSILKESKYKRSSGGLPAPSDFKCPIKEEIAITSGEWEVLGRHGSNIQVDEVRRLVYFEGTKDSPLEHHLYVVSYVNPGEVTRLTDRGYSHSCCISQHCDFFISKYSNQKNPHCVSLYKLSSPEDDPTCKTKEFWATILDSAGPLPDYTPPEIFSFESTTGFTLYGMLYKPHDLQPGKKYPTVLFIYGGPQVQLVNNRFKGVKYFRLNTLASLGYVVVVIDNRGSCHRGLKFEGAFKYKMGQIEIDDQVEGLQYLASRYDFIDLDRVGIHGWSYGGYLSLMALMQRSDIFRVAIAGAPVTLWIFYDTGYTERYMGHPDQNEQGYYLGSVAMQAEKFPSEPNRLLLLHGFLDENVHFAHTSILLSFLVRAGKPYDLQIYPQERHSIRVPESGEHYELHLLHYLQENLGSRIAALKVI
Chain of Dipeptidyl peptidase 4 (P27487 whole entry): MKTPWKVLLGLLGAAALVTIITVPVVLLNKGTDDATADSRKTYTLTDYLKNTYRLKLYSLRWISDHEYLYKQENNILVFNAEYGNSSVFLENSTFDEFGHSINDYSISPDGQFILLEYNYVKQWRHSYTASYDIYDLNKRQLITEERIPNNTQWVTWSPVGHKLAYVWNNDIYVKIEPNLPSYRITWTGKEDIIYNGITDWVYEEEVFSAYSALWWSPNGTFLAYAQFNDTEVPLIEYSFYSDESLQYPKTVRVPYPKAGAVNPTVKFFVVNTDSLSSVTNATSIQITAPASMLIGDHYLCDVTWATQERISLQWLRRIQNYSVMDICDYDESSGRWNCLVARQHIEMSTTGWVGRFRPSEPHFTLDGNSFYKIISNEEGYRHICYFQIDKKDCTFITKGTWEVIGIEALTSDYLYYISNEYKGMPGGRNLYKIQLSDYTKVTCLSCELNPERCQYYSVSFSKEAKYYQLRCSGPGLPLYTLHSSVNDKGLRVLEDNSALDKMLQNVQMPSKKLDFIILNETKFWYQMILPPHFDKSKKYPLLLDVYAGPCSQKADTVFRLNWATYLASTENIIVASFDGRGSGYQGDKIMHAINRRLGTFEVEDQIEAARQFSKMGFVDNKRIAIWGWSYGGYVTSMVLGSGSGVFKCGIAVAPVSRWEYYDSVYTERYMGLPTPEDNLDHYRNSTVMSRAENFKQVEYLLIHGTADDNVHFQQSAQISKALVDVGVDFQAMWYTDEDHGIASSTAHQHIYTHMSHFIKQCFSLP

N[C@@H]1CCCN(c2cc(NCc3ccccc3)n3nccc3n2)C1
IC50 (Dipeptidyl peptidase 8): > 100 µM
IC50 (Dipeptidyl peptidase 9): > 100 µM
Activity (HepG2): Toxic

N[C@@H]1CCCN(c2cc(Nc3ccccc3Cl)n3nccc3n2)C1
IC50 (Dipeptidyl peptidase 8): > 100 µM
IC50 (Dipeptidyl peptidase 9): > 100 µM

Cc1ccc(Nc2cc(N3CCC[C@@H](N)C3)nc3ccnn23)c(C)c1
IC50 (Dipeptidyl peptidase 8): > 100 µM
IC50 (Dipeptidyl peptidase 9): > 100 µM

O=[N+]([O-])c1ccccc1Nc1cc(N2CCNCC2)nc2ccnn12
IC50 (Dipeptidyl peptidase 8): > 100 µM
IC50 (Dipeptidyl peptidase 9): > 100 µM

Cc1ccnc(Nc2cc(N3CCNCC3)nc3ccnn23)c1
IC50 (Dipeptidyl peptidase 8): > 100 µM
IC50 (Dipeptidyl peptidase 9): > 100 µM

N[C@@H]1CCCN(c2cc(NCc3ccc(Cl)cc3Cl)n3nccc3n2)C1
IC50 (Dipeptidyl peptidase 8): > 100 µM
IC50 (Dipeptidyl peptidase 9): > 100 µM

Clc1ccc(CCNc2cc(N3CCNCC3)nc3ccnn23)c(Cl)c1
IC50 (Dipeptidyl peptidase 8): > 100 µM
IC50 (Dipeptidyl peptidase 9): > 100 µM
Activity (HepG2): Toxic

Cc1ccc(Nc2cc(N3CCC[C@@H](N)C3)nc3ccnn23)c(N)c1
IC50 (Dipeptidyl peptidase 8): > 100 µM
IC50 (Dipeptidyl peptidase 9): > 100 µM

Fc1ccc(Nc2cc(N3CCNCC3)nc3ccnn23)c(F)c1
IC50 (Dipeptidyl peptidase 8): > 100 µM
IC50 (Dipeptidyl peptidase 9): > 100 µM

Cc1ccnc(Nc2cc(N3CCC[C@@H](N)C3)nc3ccnn23)c1
IC50 (Dipeptidyl peptidase 8): > 100 µM
IC50 (Dipeptidyl peptidase 9): > 100 µM

N[C@@H]1CCCN(c2cc(Nc3cc(Cl)ccn3)n3nccc3n2)C1
IC50 (Dipeptidyl peptidase 8): > 50 µM
IC50 (Dipeptidyl peptidase 9): > 50 µM

CC(C)(C)Nc1cc(NC(C)(C)C)n2nccc2n1
IC50 (Dipeptidyl peptidase 4): > 100 µM

Fc1ccc(CNc2cc(N3CCNCC3)nc3ccnn23)c(F)c1
IC50 (Dipeptidyl peptidase 8): > 50 µM
IC50 (Dipeptidyl peptidase 9): > 50 µM
Activity (HepG2): Non-Toxic
viability at 48 h, 100 µM [1]: 90%
Activity (Mus musculus [2]): 25.7 mM
Activity (Mus musculus [3]): 18.6 mM
Activity (Mus musculus [4]): 17.9 mM
Activity (Mus musculus [5]): 14.8 mM
Activity (Mus musculus [6]): 23.4 mM
Activity (Mus musculus [7]): 18.5 mM
Activity (Mus musculus [8]): 17.4 mM
Activity (Mus musculus [9]): 15.1 mM
Activity (Mus musculus [10]): 16.2 mM
Activity (Mus musculus [11]): 14.4 mM
Activity (Mus musculus [12]): 13 mM
Activity (Mus musculus [13]): 10.9 mM
Activity (Mus musculus [14]): 26.7 mM
Activity (Mus musculus [15]): 19.1 mM
Activity (Mus musculus [16]): 18.5 mM
Activity (Mus musculus [17]): 15.6 mM
inhibition in vivo at 1 mg/kg (Mus musculus [18]): 26%
inhibition in vivo at 5 mg/kg (Mus musculus [19]): 28%
inhibition in vivo at 10 mg/kg (Mus musculus [20]): 47%
inhibition in vivo at 10 mg/kg (Mus musculus [21]): 22%
inhibition in vivo at 10 mg/kg/day (Mus musculus [22]): 46%
Activity (Mus musculus [23]): inactive

CN(c1ccccc1)c1cc(N2CCC[C@@H](N)C2)nc2ccnn12
IC50 (Dipeptidyl peptidase 4): > 100 µM

N[C@@H]1CCCN(c2cc(NCc3ccc(O)cc3)n3nccc3n2)C1
IC50 (Dipeptidyl peptidase 8): > 50 µM
IC50 (Dipeptidyl peptidase 9): > 50 µM

N[C@@H]1CCCN(c2cc(NCCc3ccc(Cl)cc3Cl)n3nccc3n2)C1
IC50 (Dipeptidyl peptidase 8): > 100 µM
IC50 (Dipeptidyl peptidase 9): > 100 µM

Cn1c(=O)cc(N2CCC[C@@H](N)C2)n(Cc2ccccc2C#N)c1=O [ALOGLIPTIN]
Activity (Mus musculus [10]): 22.9 mM
Activity (Mus musculus [11]): 17.4 mM
Activity (Mus musculus [12]): 16.3 mM
Activity (Mus musculus [13]): 15 mM
inhibition in vivo at 10 mg/kg (Mus musculus [20]): 30%
inhibition in vivo at 10 mg/kg/day (Mus musculus [22]): 57%
Activity (Mus musculus [23]): inactive

c1cc2nc(N3CCOCC3)cc(Nc3cc[nH]n3)n2n1
IC50 (Dipeptidyl peptidase 4): > 100 µM

Cc1ccc(Nc2cc(N3CCNCC3)nc3ccnn23)c(C)c1
IC50 (Dipeptidyl peptidase 8): > 100 µM
IC50 (Dipeptidyl peptidase 9): > 100 µM

Clc1ccc(Nc2cc(N3CCNCC3)nc3ccnn23)c(Cl)c1
IC50 (Dipeptidyl peptidase 8): > 100 µM
IC50 (Dipeptidyl peptidase 9): > 100 µM
Activity (HepG2): Toxic
